Assay results reported in ChEMBL document CHEMBL1667804, “Design and synthesis of caffeoyl-anilides as portmanteau inhibitors of HIV-1 integrase and CCR5” (Bioorg Med Chem, 2011).
Activity calls are given as the source filed them. No cut-off for these calls is given here.

Tests used:
[1] = biological target: Human immunodeficiency virus type 1 integrase (Human immunodeficiency virus 1) (UniProt Q7ZJM1); experiment: Inhibition of full-length recombinant HIV1 integrase at 20 ug/ml
Outline: (§1)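 Kit ELISA-type strand-transfer assay. Biotin end-labelled double-stranded HIV-1 LTR U5 donor oligo bound on streptavidin plates, then full-length recombinant HIV-1 integrase loaded. Compound added, followed by a 3′-end-modified double-stranded target oligo. Screened at 20 µg/mL, IC50 determined in µg/mL and converted to molar. Sodium azide positive control.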

[2] = tested on: Human immunodeficiency virus 1; experiment: Antiviral activity against HIV1 NL4.3 infected in human CEM-GFP T cells assessed as inhibition of p24 antigen production at highest non cytotoxic concentration after 7 days by ELISA; type: functional, CCRF-CEM
Outline: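 HIV-1 NL4.3 infection of CEM-GFP cells at MOI 0.05, with compound at the highest noncytotoxic concentration (95% viability in MTT) for 7 days. p24 in day-7 supernatant measured by capture ELISA. Reported as % decrease versus untreated infected cells. Preliminary screen by GFP microfluorometry.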

[3] = tested on: Human immunodeficiency virus 1; experiment: Antiviral activity against HIV1 NL4.3 infected in human CEM-GFP T cells assessed as inhibition of p24 antigen production after 7 days by ELISA; type: functional, organism-based; settings: Human immunodeficiency virus 1, NL4.3, CCRF-CEM, 168 h
Outline: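 CEM-GFP cells infected with HIV-1 NL4.3 at MOI 0.05, then cultured with compound for up to 7 days after infection. Day-7 supernatant p24 measured by antigen-capture ELISA. EC50 is the concentration giving 50% inhibition of virus production against untreated infected cells (n = 3). AZT positive control.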

[4] = Cytotoxicity against human CEM-GFP cells after 48 hrs by MTT assay; type: cell-based, CCRF-CEM
Outline: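 MTT assay in CEM-GFP cells (2 × 10^4/well), 48 h exposure over a range of concentrations, with untreated and vehicle controls. Formazan dissolved and read at 540 nm. CC50 is the concentration giving 50% cytotoxicity in uninfected cells (n = 3).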

[5] = Therapeutic index, ratio of CC50 for human CEM-GFP cells to EC50 for HIV1 NL4.3; type: cell-based; settings: read-out: Ratio CC50/EC50
[6] = biological target: Human immunodeficiency virus type 1 integrase (Human immunodeficiency virus 1, UniProt Q7ZJM1); experiment: Inhibition of full-length recombinant HIV1 integrase; outline: as §1
[7] = tested on: Human immunodeficiency virus 1; experiment: Antiviral activity against R5 tropic HIV1 IndieC infected in human TZM-bl cells expressing CD4, CCR5 and CXCR4 assessed as inhibition of virus entry at highest non cytotoxic concentration after 48 hrs by luciferase assay; type: functional
Outline: (§2)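 TZM-bl cells (10^4/well) seeded and left overnight at 37 °C. Compound added in DMEM/10% FBS for 1 h, then cells washed and infected for 4 h with IndieC (R5) or IIIB (X4).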

[8] = tested on: Human immunodeficiency virus 1; experiment: Antiviral activity against X4 tropic HIV1 3B infected in human TZM-bl cells expressing CD4, CCR5 and CXCR4 assessed as inhibition of virus entry at highest non cytotoxic concentration after 48 hrs by luciferase assay; type: functional; outline: as §2
[9] = biological target: Human immunodeficiency virus type 1 reverse transcriptase (Human immunodeficiency virus 1) (UniProt Q72547); experiment: Inhibition of HIV1 reverse transcriptase
[10] = Cytotoxicity against human CEM-GFP cells assessed as highest non cytotoxic concentration after 48 hrs by MTT assay; type: cell-based, CCRF-CEM; settings: read-out: MNCC
Outline: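 Viability by MTT in CEM-GFP cells after 48 h, absorbance at 540 nm. Viability first measured at three concentrations, then further dilutions made to find the concentration giving 95% viability.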

[11] = biological target: Human immunodeficiency virus type 1 integrase (Human immunodeficiency virus 1) (UniProt Q7ZJM1); settings: 5 ug/ml

Sequence of Human immunodeficiency virus type 1 integrase (Human immunodeficiency virus 1) (Q7ZJM1 as listed by the source): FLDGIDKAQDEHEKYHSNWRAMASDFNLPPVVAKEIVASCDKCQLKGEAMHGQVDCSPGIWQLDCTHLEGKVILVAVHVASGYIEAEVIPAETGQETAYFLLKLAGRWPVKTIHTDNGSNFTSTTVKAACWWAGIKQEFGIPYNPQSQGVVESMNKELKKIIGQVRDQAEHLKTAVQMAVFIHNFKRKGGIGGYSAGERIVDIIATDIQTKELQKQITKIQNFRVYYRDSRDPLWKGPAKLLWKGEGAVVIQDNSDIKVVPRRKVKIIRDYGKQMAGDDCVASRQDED
Sequence of Human immunodeficiency virus type 1 integrase (Q7ZJM1 whole entry): as the sequence (Q7ZJM1 as listed by the source) above

SMILES | inhibition [1] [%] | inhibition (INH) [2] [%] | EC50 [3] [µM] | CC50 at 48 h [4] [µM] | selectivity ratio [5] | IC50 [6] [µM] | inhibition (INH) [7] [%] | inhibition (INH) [8] [%] | Activity [9] | MNTC at 48 h [10] [nM] | inhibition [11] [%]
O=C(/C=C/c1ccc(O)c(O)c1)c1ccc(NC(=O)c2ccc(F)c(F)c2)cc1 | 74 | 77.6 | 1.6 | 15.7 | 9.8 | 28.5 | 71.5 | 0 | inactive | 2500 | 
O=C(/C=C/c1ccc(O)c(O)c1)c1ccc(NC(=O)c2ccc(F)cc2F)cc1 |  | 16 |  |  |  |  |  |  | inactive | 6300 | 
O=C(/C=C/c1ccc(O)c(O)c1)c1ccc(NC(=O)c2ccc3ccccc3c2)cc1 |  | 0 |  |  |  |  |  |  | inactive | 2400 | 
CC(=O)Nc1ccc(C(=O)/C=C/c2ccc(O)c(O)c2)cc1 |  | 0 |  |  |  |  |  |  | inactive | 1700 | 
O=C(/C=C/c1ccc(O)c(O)c1)c1ccc(NC(=O)c2ccc(C(F)(F)F)cc2F)cc1 |  | 10.9 |  |  |  |  |  |  | inactive | 2200 | 
Cc1cn([C@H]2C[C@H](N=[N+]=[N-])[C@@H](CO)O2)c(=O)[nH]c1=O [ZIDOVUDINE] |  | 89.8 | 1.1 | 24.1 |  |  |  |  | inactive | 5000 | 
O=C(/C=C/c1ccc(O)c(O)c1)c1ccc(NC(=O)c2cccs2)cc1 |  | 0 |  |  |  |  |  |  | inactive | 2700 | 
O=C(Cc1cccs1)Nc1ccc(C(=O)/C=C/c2ccc(O)c(O)c2)cc1 | 66.5 | 71.6 | 0.9 | 51.4 | 59.1 | 44.6 | 52.9 | 0 | inactive | 2600 | 
CC(C)CC(=O)Nc1ccc(C(=O)/C=C/c2ccc(O)c(O)c2)cc1 |  | 0 |  |  |  |  |  |  | inactive | 1400 | 
CC(C)C(=O)Nc1ccc(C(=O)/C=C/c2ccc(O)c(O)c2)cc1 |  | 0 |  |  |  |  |  |  | inactive | 1500 | 
[N-]=[N+]=[N-] [SODIUM AZIDE] |  |  |  |  |  | 1.2 |  |  | inactive |  | 98.8
COc1ccc(C(=O)Nc2ccc(C(=O)/C=C/c3ccc(O)c(O)c3)cc2)cc1 | 66.8 | 92.4 | 1.9 | 32.3 | 17.4 | 25.2 | 55.8 | 0 | inactive | 6400 | 
O=C(/C=C/c1ccc(O)c(O)c1)c1ccc(NC(=O)C23C[C@H]4C[C@@H](C2)C[C@@H](C3)C4)cc1 | 67.7 | 86.1 | 4.2 | 13.5 | 3.2 | 36.8 | 59.6 | 0 | inactive | 6000 | 
O=C(/C=C/c1ccc(O)c(O)c1)c1ccc(NC(=O)c2ccccc2)cc1 | 56 | 73 | 1.6 | 20.3 | 13 | 50.2 | 58.6 | 27.8 | inactive | 2800 | 
Nc1ccc(C(=O)/C=C/c2ccc(O)c(O)c2)cc1 |  | 0 |  |  |  |  |  |  | inactive | 3900 | 
O=C(/C=C/c1ccc(O)c(O)c1)c1ccc(NC(=O)c2ccco2)cc1 |  | 24.2 |  |  |  |  |  |  | inactive | 2900 | 
